FID counter: compounds displacing fluorescent DNA intercalator, primary screen, artefact control for HCV NS3 helicase inhibitor project, biochemical, FID fluorescence; DNA fluorescent intercalator displacement; inhibition, % at 7.9 µM; 290,000 compounds, 0.17% hits; AID 1845, 2009; in the data active = inhibition above about 37%;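 also: 0% = vehicle and 100% = reference compound; higher means more ethidium bromide displaced from hairpin DNA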
IMP-1 inh: IMP-1 metallo-beta-lactamase inhibitors, primary screen, biochemical, epi-absorbance readout, Pseudomonas aeruginosa enzyme; AID 1556, 2009; 290,000 compounds, 0.45% hits; inhibition, % at 5.6 µM; metallo-beta-lactamase IMP-1 (Pseudomonas aeruginosa); purified IMP-1, nitrocefin hydrolysis, epi-absorbance fluorescence;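 active = inhibition above the mean plus 3 SD of all compounds in the same screening run, cut at about 4.5% in these data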;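 also: 0% = IMP-1 with DMSO and 100% = DMSO wells lacking enzyme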
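System – purified recombinant IMP-1 beta-lactamase · Input – IMP-1 dispensed at 0.2 nM · Timing – 15 min preincubation plus 25 min reaction at 25 °C · Signal – Epi-absorbance fluorescence, 480 nm excitation, 530 nm emission · Measure – percent IMP-1 inhibition derived from blank-referenced optical density · Controls – Enzyme-plus-DMSO low control, enzyme-free DMSO high control · Replication – singlicate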
RAD54 branch: inhibitors of human RAD54 branch migration, primary screen, biochemical, fluorescence, single point; AID 602329, 2012; 360,000 compounds, 0.14% hits; RAD54 Holliday junction branch migration, FAM/BHQ fluorescence; DNA repair and recombination protein RAD54-like (Homo sapiens), Q92698; inhibition, % at 10.4 µM;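 active = mean normalized replicate activity at least 40 and at least half of replicates scoring 40 or more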;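 also: 0% = median of neutral control wells and 100% = median of positive control wells; inhibitors cause a drop in the FAM fluorescence signal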
Target sequence (Q92698 whole entry, looked up): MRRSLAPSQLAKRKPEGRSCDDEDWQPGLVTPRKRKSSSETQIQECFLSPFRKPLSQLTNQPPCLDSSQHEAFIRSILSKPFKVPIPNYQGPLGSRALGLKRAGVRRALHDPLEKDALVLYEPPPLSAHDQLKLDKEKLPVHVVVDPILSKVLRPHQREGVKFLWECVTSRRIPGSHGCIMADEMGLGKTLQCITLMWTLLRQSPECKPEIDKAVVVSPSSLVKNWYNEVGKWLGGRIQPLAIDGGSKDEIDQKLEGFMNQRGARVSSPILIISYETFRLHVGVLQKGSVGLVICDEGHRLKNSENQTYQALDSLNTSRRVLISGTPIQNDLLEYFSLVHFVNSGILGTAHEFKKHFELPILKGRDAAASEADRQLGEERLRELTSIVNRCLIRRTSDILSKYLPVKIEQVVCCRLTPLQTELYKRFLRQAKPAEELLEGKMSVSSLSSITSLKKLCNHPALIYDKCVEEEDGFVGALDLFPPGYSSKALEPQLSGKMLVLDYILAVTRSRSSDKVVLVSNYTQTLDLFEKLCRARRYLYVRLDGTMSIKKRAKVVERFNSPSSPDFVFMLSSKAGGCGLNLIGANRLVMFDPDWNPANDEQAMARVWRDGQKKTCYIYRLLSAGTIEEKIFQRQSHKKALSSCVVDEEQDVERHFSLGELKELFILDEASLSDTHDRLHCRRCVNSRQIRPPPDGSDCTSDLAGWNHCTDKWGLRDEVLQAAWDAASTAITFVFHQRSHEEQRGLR
VIM-2 inhibitor: VIM-2 metallo-beta-lactamase inhibitors, primary screen, biochemical, epi-absorbance readout, Pseudomonas aeruginosa enzyme; purified VIM-2, nitrocefin hydrolysis, epi-absorbance fluorescence; inhibition, % at 5.6 µM; 290,000 compounds, 0.89% hits; AID 1527, 2009;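 active = inhibition above the mean of all tested compounds plus 3 SD, cutoff set per screening run, cut at about 7.5% in these data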;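 also: red hydrolysis product quenches plate fluorescence so inhibitors raise well fluorescence; 0% = enzyme with DMSO and 100% = DMSO without enzyme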
PvdQ inh: P. aeruginosa PvdQ acylase inhibitors, primary screen, biochemical, fluorescence, plate reader and imaging, single point; PvdQ acylase [Pseudomonas aeruginosa LESB58]; purified PvdQ acylase; inhibition, % at 10 µM; 340,000 compounds, 0.063% hits; AID 488965, 2010; in the data active = inhibition above about 30%, passing the limit was not always enough;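 also: 0% = vehicle neutral wells and 100% = reference inhibitor wells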
* = called active by the depositor; u = inconclusive; x = not tested or not shown. An excerpt weighted towards active compounds, which were near 1% of everything screened.

SMILES | FID counter | IMP-1 inh | RAD54 branch | VIM-2 inhibitor | PvdQ inh
C[C@H](O)C#Cc1ccc2c(c1)O[C@@H](CN(C)C(=O)CC1CC1)[C@@H](C)CN([C@H](C)CO)S2(=O)=O | x | x | 3 | x | x
CCCN1C[C@H](C)[C@H](OC)CN(C)C(=O)c2cc(NC(=O)c3ccc(F)cc3)ccc2OC[C@@H]1C | x | x | 4 | x | x
C[C@H](CO)N1C[C@H](C)[C@H](CN(C)Cc2ccc(Oc3ccccc3)cc2)Oc2c(NS(=O)(=O)c3cccs3)cccc2C1=O | x | x | 1 | x | x
O=C(NC1CCC1)[C@H]1[C@H](CO)[C@H]2Cn3c(ccc(-c4ccc(F)cc4)c3=O)[C@@H]1N2 | x | x | -5 | x | x
COc1cc(NCCCCCCCN)c2ncccc2c1 | 3 | 2 | -1 | 7.8* | 1
COc1ccc2[nH]c(C)c(C(=O)CN3CCN(C/C=C/c4ccccc4)CC3)c2c1 | 39* | 0 | 26 | 4 | -9
CSc1ccc2nnc(-c3cccc(F)c3)n2n1 | -8 | 0 | 7 | 10.0* | 0
CO[C@H]1CN(C)C(=O)c2cc(NC(=O)C3CC3)ccc2OC[C@H](C)N(C(=O)c2ccccc2F)C[C@H]1C | x | x | -4 | x | x
C[C@H](CO)N1C[C@H](C)[C@H](CN(C)Cc2ccncc2)Oc2ccc(NS(=O)(=O)c3ccccc3)cc2CC1=O | x | x | -1 | x | x
O=C(N/N=C/c1ccc(Br)s1)c1ccco1 | -2 | -2 | x | -1 | -6
Cc1c(OC(C)C(=O)NCCCN2CCOCC2)ccc2c3c(c(=O)oc12)CCCC3 (stereo not given) | 10 | -1 | 8 | 11* | 1
CCCCC(NC(=O)Cc1c(C)c2cc3c(-c4ccccc4)coc3c(C)c2oc1=O)C(=O)O (stereo not given) | -16 | -4 | -37 | 8.5* | -15
Cc1cc(-c2ccc(C)c(S(=O)(=O)NCC3CCN(Cc4ccccc4F)CC3)c2)on1 | 20 | -2 | -1 | 0 | -12
CCCN1CCc2c(sc(NC(=O)c3ccc(S(=O)(=O)N(C)c4ccccc4)cc3)c2C(=O)NC)C1 | 44* | 9.6* | -14 | 5 | -6
NC(=O)CC1Nc2cccc3cccc(c23)NC1=O (stereo not given) | -13 | 9.1* | 11 | 8.1* | 8
O=C(c1cccnc1)N1C[C@@H]2[C@H](c3ccccc31)[C@H](CO)N2C(=O)Nc1ccc(F)cc1 | x | x | -4 | x | x
COc1ccc(CCN2C(=O)CC(C(C)c3ccccc3)C2=O)cc1OC (stereo not given) | -22 | 24* | x | -1 | -4
Cc1noc(C)c1S(=O)(=O)Nc1ccc2c(c1)CC(=O)N([C@H](C)CO)C[C@@H](C)[C@H](CN(C)C(=O)Nc1ccc3c(c1)OCO3)O2 | x | x | 2 | x | x
O=C(Nc1cc(Cl)ccc1C(=O)O)c1ccc(CN2C(=O)c3ccccc3C2=O)cc1 | 39* | 2 | 9 | 0 | -11
CCCS(=O)(=O)N1CCCC(C(=O)NCC2CCCO2)C1 (stereo not given) | -7 | 4.9* | 6 | -4 | -13
CC(C)(C)NCC(O)CON=C1c2ccccc2-c2ccccc21 (stereo not given) | 45* | 1 | x | 7.8* | -11
CCCCC(O)(CCN1CCOCC1)c1ccc(Cl)cc1 (stereo not given) | 49* | -1 | -3 | -3 | -26
c1ccc(-c2nn3c(-c4ccco4)nnc3s2)nc1 | -5 | -4 | -16 | 9.7* | -7
CC1CCc2nc3sc4c(c3c(N)c2C1)CCCC4 (stereo not given) | 2 | -3 | x | 6 | -16
CCc1ccc2nc(N=C(N)N)nc(C)c2c1 | 7 | -2 | x | 5 | -11
SMILES | FID counter | IMP-1 inh | RAD54 branch | VIM-2 inhibitor | PvdQ inh
CO[C@H]1CN(C)C(=O)c2cc(NC(=O)NC(C)C)ccc2OC[C@@H](C)N(Cc2ccc(-c3ccccn3)cc2)C[C@H]1C | x | x | -10 | x | x
CC(=O)c1ccc(NC(=O)CNCC(c2ccccc2)N(C)C)cc1 (stereo not given) | 11 | -3 | x | -4 | -10
COC(=O)C[C@H]1CC[C@H]2[C@H](COc3ccc(NC(=O)Nc4cccc(Cl)c4)cc3C(=O)N2C)O1 | x | x | 1 | x | x
CS(=O)(=O)N(CC(=O)Nc1cccc(Cl)c1Cl)c1ccccc1 | -7 | -3 | -14 | -2 | -2
N#Cc1c(-c2ccncc2)c2c([nH]c1=S)CCCC2 | 0 | -5 | -6 | -2 | 0
CC(=O)N1C[C@H]2[C@@H](c3ccccc31)[C@@H](CO)N2S(=O)(=O)c1ccccc1 | x | x | -10 | x | x
O=C(c1nn2c(C(F)(F)F)cc(-c3ccccc3)nc2c1Cl)N1CCN2CCCC2C1 (stereo not given) | 2 | -1 | 0 | 9.1* | -15
CCC(C)c1c(O)nc(SCC(=O)c2ccccc2)[nH]c1=O (stereo not given) | 0 | 4.7* | -6 | -1 | -14
CCOc1cc(CNCCO)cc(Br)c1OCc1ccccc1Cl | 29 | -2 | 8 | -2 | -8
O=C(C[C@@H]1C=C[C@@H](NC(=O)Nc2ccc(C(F)(F)F)cc2)[C@@H](CO)O1)NCc1ccccn1 | x | x | 5 | x | x
COc1cccc(-c2nn3c(-c4ccccn4)nnc3s2)c1 | -13 | -2 | -5 | 8.0* | -3
COc1cccc(/C=N/N(C)C2=NS(=O)(=O)c3ccccc32)c1O | -11 | -2 | 5 | 9.5* | -11
Cc1ccc(C2(C)NC(=O)N(Cc3c(C)noc3C)C2=O)cc1 (stereo not given) | 5 | -3 | 8 | -2 | -10
Cc1c(CC(=O)O)c(=O)oc2c(C)c3occ(-c4ccc(Br)cc4)c3cc12 | -10 | -2 | -16 | 8.9* | 4
COC(=O)c1ccc(CSc2ccc3nnc(-c4cccc(F)c4)n3n2)o1 | -11 | -3 | 5 | 8.4* | -3
COc1ccccc1-c1nnc2sc(-c3ccc(N(C)C)cc3)nn12 | -10 | 15* | 3 | -4 | -18
O=C(C[C@@H]1CC[C@@H](NC(=O)c2ccncc2)[C@H](CO)O1)NCC1CC1 | x | x | 2 | x | x
Cc1cccc(NC(=O)c2c(O)c3cccc4c3n(c2=O)CCC4)n1 | 3 | -2 | x | -1 | x
CC(Oc1ccc2c3c(c(=O)oc2c1)CCC3)C(=O)NCCN1CCOCC1 (stereo not given) | -3 | -2 | -1 | 12* | 6
COC(=O)C1=C(N)Oc2cc(C)n(CC3CCCO3)c(=O)c2C1c1ccccc1OC (stereo not given) | -5 | -2 | -4 | -3 | -16
Cc1ccc2nc(N=C(N)N)nc(C)c2c1 | 8 | -1 | u | 11* | -10
CN(C)C(=O)C[C@H]1CC[C@@H](NC(=O)C2CC2)[C@H](CO)O1 | x | x | -1 | x | x
C[C@H](CO)N1C[C@H](C)[C@H](CN(C)C(=O)Nc2cccc3ccccc23)Oc2ccc(N(C)C)cc2CC1=O | x | x | 1 | x | x
CC(=O)Nc1ccc2c(c1)C(=O)N(C)[C@H]1CC[C@H](CC(=O)NCc3ccc(Cl)cc3)O[C@H]1CO2 | x | x | -9 | x | x
Cc1cc2ccccc2n2c(SCC(=O)N3CCOCC3)nnc12 | -7 | -4 | 6 | 8.0* | -8
